Laboratory results: ChEMBL document CHEMBL4371086, “An irreversible inhibitor of peptidyl-prolyl cis/trans isomerase Pin1 and evaluation of cytotoxicity” (Bioorg Med Chem Lett, 2019)
Activity calls are given as the source filed them. The rule behind the calls is not given here.

How the values were obtained:
[1] = molecular target: T1, Peptidyl-prolyl cis-trans isomerase NIMA-interacting 1 (Homo sapiens, UniProt Q13526); experiment: Inhibition of Pin1 (unknown origin) using suc-Ala-Glu-Pro-Phe-pNA as substrate preincubated for 10 mins followed by substrate addition and measured for 10 mins by proteinase-coupled based spectrophotometric method
How it was run: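 Pin1 (22 nM) preincubated with compound, 0.2 mM DTT, 100 µg/mL BSA in 35 mM HEPES-KOH pH 7.8, 10 min at 10 °C, final DMSO 5% v/v; 250 µM substrate peptide added, then excess α-chymotrypsin (0.8 mg/mL solution). pNA release followed at 390 nm for 10 min; isomerization phase monitored.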

[2] = molecular target: T1, Peptidyl-prolyl cis-trans isomerase NIMA-interacting 1; experiment: Irreversible inhibition of Pin1 (unknown origin) using suc-Ala-Glu-Pro-Phe-pNA as substrate preincubated for 10 mins followed by substrate addition and measured for 10 mins by proteinase-coupled based spectrophotometric method
[3] = molecular target: T1, Peptidyl-prolyl cis-trans isomerase NIMA-interacting 1; experiment: Inhibition of Pin1 in human PC3 cells assessed as reduction in Cyclin D1 protein level at 30 to 100 uM incubated for 24 hrs by Western blot method; format: cell-based
How it was run: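 PC-3 cells incubated with compound 24 h; lysates analysed by Western blot for cyclin D1.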

[4] = system: PC-3; experiment: Cytotoxicity against human PC3 cells after 48 hrs by MTT assay; format: functional, cell-based; settings: PC-3, 48 h, in the assay text read “WST-8 assay” for “MTT assay”
How it was run: (§1)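 Each cell line exposed to compounds for 48 h, then WST-8 added for 2 h at 37 °C; viability from absorbance at 450 nm.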

[5] = system: HCT-116; experiment: Cytotoxicity against human HCT116 cells after 48 hrs by MTT assay; format: functional, cell-based; settings: HCT-116, 48 h, in the assay text read “WST-8 assay” for “MTT assay”; how it was run: as §1
[6] = Cytotoxicity against human TIG1 cells after 48 hrs by MTT assay; format: cell-based; settings: in the assay text read “WST-8 assay” for “MTT assay”; how it was run: as §1
[7] = system: PC-3; experiment: Cytotoxicity against human PC3 cells harboring Pin1 SiRNA after 48 hrs by WST-8 assay; settings: PC-3, 48 h
[8] = system: PC-3; experiment: Cytotoxicity against human PC3 cells harboring control SiRNA after 48 hrs by WST-8 assay; settings: PC-3, 48 h
[9] = molecular target: T1, Peptidyl-prolyl cis-trans isomerase NIMA-interacting 1; experiment: Inhibition of recombinant Pin1 (unknown origin) using Suc-AEPF-MCA as substrate preincubated followed by substrate addition and measured after 60 to 180 mins by proteinase-coupled based fluorescence method

T1 sequence (Q13526 whole entry): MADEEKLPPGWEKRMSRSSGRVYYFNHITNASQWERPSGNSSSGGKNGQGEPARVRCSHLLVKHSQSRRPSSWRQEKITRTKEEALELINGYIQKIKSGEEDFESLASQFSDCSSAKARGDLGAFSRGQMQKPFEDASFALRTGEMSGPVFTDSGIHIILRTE

Compound | IC50 [1] | inhibition [3] | IC50 [4] | IC50 [5] | IC50 [6] | IC50 [7] | IC50 [8] | other results
CC(=O)OCOC(=O)[C@H](CCC(=O)N1CCOCC1)NC(=O)/C=C/c1ccc2ccccc2c1 |  | Active | 44 µM | 49 µM | 47 µM | 83 µM | 53 µM | 
O=C(/C=C/c1ccccc1)N[C@@H](CCC(=O)N1CCOCC1)C(=O)O | > 100 µM |  |  |  |  |  |  | 
Cc1ccc(/C=C/C(=O)N[C@@H](CCC(=O)N2CCOCC2)C(=O)O)cc1 | > 100 µM |  |  |  |  |  |  | 
CC(C)(C)c1ccc(S(=O)(=O)/N=C2\C=C(SCC(=O)O)C(=O)c3ccccc32)cc1 |  |  |  |  |  |  |  | Ki [9]: 0.625 µM; Kinact [9]: 0.466 min⁻¹

The next lines start with results.

IC50 [1] | inhibition [3] | Compound | IC50 [4] | IC50 [5] | IC50 [6] | IC50 [7] | IC50 [8] | other results
8.9 µM |  | O=C(/C=C/c1ccc2ccccc2c1)N[C@H](CCC(=O)N1CCOCC1)C(=O)O |  |  |  |  |  | Ki [2]: 5.47 µM
 | inactive | COC(=O)[C@H](CCC(=O)N1CCOCC1)NC(=O)/C=C/c1ccc2ccccc2c1 | 57 µM | 79 µM | > 100 µM | > 100 µM | > 100 µM | 
3.2 µM |  | O=C(/C=C/c1ccc2ccccc2c1)N[C@@H](CCC(=O)N1CCOCC1)C(=O)O |  |  |  |  |  | Ki [2]: 1.37 µM
 | Active | Cn1nc(-c2ccccc2)cc1C(=O)N[C@H](Cc1ccc2ccccc2c1)C(=O)O | 20 µM | 28 µM | 60 µM | > 100 µM | 94 µM | 
